Calls of active or inactive are those of the source. The calls are words filed in the database; no cut-off is given here.
What was measured:
[1] = species on record: Homo sapiens; test: Selectivity for human galectin-8N over human galectin-9 C terminal domain
[2] = molecular target: T1, Galectin-9 (Homo sapiens, UniProt O00182); test: Binding affinity to human galectin-9 C terminal domain assessed as dissociation constant measured up to 1500 uM by competitive fluorescence polarization assay; details: dose microM <=1500
T1 sequence (O00182 whole entry, the tested form may be a part): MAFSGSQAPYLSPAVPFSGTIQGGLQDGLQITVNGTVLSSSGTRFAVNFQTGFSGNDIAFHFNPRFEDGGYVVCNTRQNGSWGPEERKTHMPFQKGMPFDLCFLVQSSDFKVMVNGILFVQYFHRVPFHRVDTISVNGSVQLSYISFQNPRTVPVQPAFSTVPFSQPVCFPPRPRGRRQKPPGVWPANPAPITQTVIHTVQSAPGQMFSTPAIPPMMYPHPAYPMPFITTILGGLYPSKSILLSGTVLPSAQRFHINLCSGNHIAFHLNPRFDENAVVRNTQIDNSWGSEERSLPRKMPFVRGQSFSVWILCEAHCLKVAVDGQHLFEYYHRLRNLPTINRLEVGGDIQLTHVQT

[3] = species on record: Homo sapiens; test: Selectivity for human galectin-8N over human galectin-4 C terminal domain
[4] = species on record: Homo sapiens; test: Selectivity for human galectin-8N over human galectin-2
[5] = species on record: Homo sapiens; test: Selectivity for human galectin-8N over human galectin-3
[6] = molecular target: T2, Galectin-2 (Homo sapiens) (UniProt P05162); test: Binding affinity to human galectin-2 assessed as dissociation constant measured up to 1500 uM by competitive fluorescence polarization assay; details: dose microM <=1500
T2 sequence (whole entry): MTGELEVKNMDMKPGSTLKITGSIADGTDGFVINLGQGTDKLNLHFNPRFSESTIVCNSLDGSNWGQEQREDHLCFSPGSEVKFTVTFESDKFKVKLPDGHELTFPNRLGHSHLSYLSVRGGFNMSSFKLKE

[7] = species on record: Homo sapiens; test: Selectivity for human galectin-8N over human galectin-4 N terminal domain
[8] = molecular target: T3, Galectin-7 (Homo sapiens, UniProt P47929); test: Binding affinity to human galectin-7 assessed as dissociation constant by competitive fluorescence polarization assay
T3 sequence (P47929 whole entry): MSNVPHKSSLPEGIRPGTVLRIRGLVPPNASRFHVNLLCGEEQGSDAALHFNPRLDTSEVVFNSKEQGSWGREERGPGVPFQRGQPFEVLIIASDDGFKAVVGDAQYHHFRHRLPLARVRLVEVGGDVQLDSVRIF

[9] = species on record: Homo sapiens; test: Selectivity for human galectin-8N over human galectin-1
[10] = species on record: Homo sapiens; test: Selectivity for human galectin-8N over human galectin-8 C terminal domain
[11] = molecular target: T4, Galectin-8 (Homo sapiens) (UniProt O00214); test: Binding affinity to human galectin-8 C terminal domain assessed as dissociation constant measured up to 1500 uM by competitive fluorescence polarization assay; details: dose microM <=1500
T4 sequence (whole entry): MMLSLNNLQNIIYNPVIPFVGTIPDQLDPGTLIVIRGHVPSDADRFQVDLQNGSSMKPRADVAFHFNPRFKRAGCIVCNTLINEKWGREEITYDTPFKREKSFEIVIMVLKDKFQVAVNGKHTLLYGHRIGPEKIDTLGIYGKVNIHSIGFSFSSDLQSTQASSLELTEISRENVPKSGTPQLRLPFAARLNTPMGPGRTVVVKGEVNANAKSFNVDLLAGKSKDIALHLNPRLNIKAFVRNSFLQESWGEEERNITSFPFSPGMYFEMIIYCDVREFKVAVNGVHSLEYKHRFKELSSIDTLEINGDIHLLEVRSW

[12] = molecular target: Galectin-1 (Homo sapiens) (UniProt P09382); test: Binding affinity to human galectin-1 assessed as dissociation constant measured up to 1500 uM by competitive fluorescence polarization assay; details: dose microM <=1500
Chain of Galectin-1 (Homo sapiens) (P09382 whole entry, the tested form may be a part): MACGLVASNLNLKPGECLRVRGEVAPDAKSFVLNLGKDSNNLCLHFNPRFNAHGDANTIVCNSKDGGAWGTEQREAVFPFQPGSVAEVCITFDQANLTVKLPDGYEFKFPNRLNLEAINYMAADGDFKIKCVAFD

[13] = species on record: Homo sapiens; test: Selectivity for human galectin-8N over human galectin-9 N terminal domain
[14] = molecular target: T3, Galectin-7; test: Binding affinity to human galectin-7 assessed as dissociation constant measured up to 1500 uM by competitive fluorescence polarization assay; details: dose microM <=1500
[15] = tested on: K562; test: Cytotoxicity against human K562 cells assessed as cell viability at 1 to 100 uM measured after 24 hrs by MTS assay; type: functional, cell-based; details: dose 1-100 µM
How it was run: (§1)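 MTS viability assay on human PBMCs and on the K562 and MDA-MB-231 cancer lines. The cancer lines were exposed to 1–100 μM compound, and PBMCs to concentrations up to 100 μM. Read-out was the MTS tetrazolium reduction signal.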

[16] = molecular target: T4, Galectin-8 (Homo sapiens); test: Antagonist activity at galactin-8 in human MDA-MB-231 cells assessed as reduction in IL-8 secretion at 100 uM measured after 24 hrs by flow cytometry relative to control; type: cell-based; design: scale not given: the % may be the effect or the level left
How it was run: (§2)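 MDA-MB-231 cells, which express galectin-8 endogenously, were incubated with the compounds at 10 or 100 μM. Secreted IL-6 and IL-8 were quantified in pg/mL and compared with untreated cells. Values are means ± SEM from three independent experiments, with significance tested against untreated controls. Cell viability at the same concentrations was checked separately by MTS assay.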

[17] = Cytotoxicity against human PBMC cells assessed as cell viability upto 100 uM measured after 24 hrs by MTS assay; type: cell-based; how it was run: as §1
[18] = molecular target: T4, Galectin-8 (Homo sapiens); test: Antagonist activity at galactin-8 in human MDA-MB-231 cells assessed as reduction in IL-6 secretion at 100 uM measured after 24 hrs by flow cytometry relative to control; type: cell-based; design: scale not given: the % may be the effect or the level left; how it was run: as §2
[19] = tested on: MDA-MB-231; test: Cytotoxicity against human MDA-MB-231 cells assessed as cell viability at 1 to 100 uM measured after 24 hrs by MTS assay; type: functional, cell-based; details: dose 1-100 µM; how it was run: as §1
[20] = molecular target: T5, Galectin-4 (Homo sapiens) (UniProt P56470); test: Binding affinity to human galectin-4 N terminal domain assessed as dissociation constant measured up to 1500 uM by competitive fluorescence polarization assay; details: dose microM <=1500
T5 sequence (whole entry): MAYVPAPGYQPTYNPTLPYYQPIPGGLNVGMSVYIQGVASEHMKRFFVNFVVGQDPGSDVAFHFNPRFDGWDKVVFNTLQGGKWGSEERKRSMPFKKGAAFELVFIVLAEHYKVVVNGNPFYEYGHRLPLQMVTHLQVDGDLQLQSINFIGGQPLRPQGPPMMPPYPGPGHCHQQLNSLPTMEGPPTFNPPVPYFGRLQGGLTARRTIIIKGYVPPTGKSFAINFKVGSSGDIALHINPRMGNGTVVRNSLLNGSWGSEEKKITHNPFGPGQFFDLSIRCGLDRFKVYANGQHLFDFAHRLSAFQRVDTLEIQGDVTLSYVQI

[21] = molecular target: T1, Galectin-9; test: Binding affinity to human galectin-9 N terminal domain assessed as dissociation constant measured up to 1500 uM by competitive fluorescence polarization assay; details: dose microM <=1500
[22] = molecular target: T6, Galectin-8 (Homo sapiens, UniProt O00214); test: Binding affinity to human galectin-8 C terminal domain assessed as dissociation constant by competitive fluorescence polarization assay
T6 sequence (O00214 whole entry): T4 sequence (whole entry)

[23] = molecular target: T7, Galectin-4 (Homo sapiens, UniProt P56470); test: Binding affinity to human galectin-4 C terminal domain assessed as dissociation constant by competitive fluorescence polarization assay
T7 sequence (P56470 whole entry): T5 sequence (whole entry)

[24] = molecular target: T8, Galectin-2 (Homo sapiens, UniProt P05162); test: Binding affinity to human galectin-2 assessed as dissociation constant by competitive fluorescence polarization assay
T8 sequence (P05162 whole entry): T2 sequence (whole entry)

[25] = molecular target: T1, Galectin-9; test: Binding affinity to human galectin-9 N terminal domain assessed as dissociation constant by competitive fluorescence polarization assay
[26] = molecular target: T1, Galectin-9; test: Binding affinity to human galectin-9 C terminal domain assessed as dissociation constant by competitive fluorescence polarization assay
[27] = molecular target: T7, Galectin-4; test: Binding affinity to human galectin-4 N terminal domain assessed as dissociation constant by competitive fluorescence polarization assay
[28] = molecular target: T4, Galectin-8 (Homo sapiens); test: Antagonist activity at galactin-8 in human MDA-MB-231 cells assessed as reduction in IL-6 secretion at 10 uM measured after 24 hrs by flow cytometry relative to control; type: cell-based; design: scale not given: the % may be the effect or the level left; how it was run: as §2

Row | SMILES | Selectivity ratio [1] | Activity [2] | Selectivity ratio [3] | Selectivity ratio [4] | Selectivity ratio [5] | Selectivity ratio [7] | Kd [8] | Selectivity ratio [9] | Selectivity ratio [10] | Selectivity ratio [13] | Activity [21] | Kd [24] | further results
1 | COC(=O)c1ccc2ccc(CO[C@@H]3C=CO[C@H](CO)[C@@H]3O)nc2c1 | > 2 | inactive | > 2 | > 2 | > 2 | > 2 | Not Active | > 2 | > 2 | > 2 | – | – | Activity [6]: inactive; Activity [11]: inactive; Activity [12]: inactive
2 | Cn1c(CO[C@@H]2C=CO[C@H](CO)[C@@H]2O)nc2ccc(C(=O)O)cc21 | > 2 | inactive | > 2 | > 2 | – | > 2 | – | – | > 2 | > 2 | – | – | Activity [14]: inactive; Activity [15]: inactive; Activity [16]: 55%; Activity [17]: Non-Toxic; Activity [18]: 65%; Activity [19]: inactive
3 | O=C(O)c1ccc2ccc(CO[C@@H]3C=CO[C@H](CO)[C@@H]3O)nc2c1 | > 2 | inactive | > 2 | > 2 | > 2 | > 2 | – | > 2 | > 2 | > 2 | – | – | Activity [14]: inactive; Activity [20]: inactive
4 | O=C(O)c1ccc2nc(CO[C@@H]3C=CO[C@H](CO)[C@@H]3O)[nH]c2c1 | > 2 | – | > 2 | > 2 | > 2 | > 2 | – | > 2 | > 2 | > 2 | inactive | – | Activity [14]: inactive; Activity [15]: inactive; Activity [17]: Non-Toxic; Activity [12]: inactive; Activity [19]: inactive; Kd [22]: Not Active
5 | CCOC(=O)c1ccc2c(c1)nc(CO[C@@H]1C=CO[C@H](CO)[C@@H]1O)n2C | – | – | – | – | 0.99 | – | Not Active | 1.2 | > 2 | – | – | Not Active | Kd [23]: Not Active; Kd [25]: Not Active; Kd [26]: Not Active; Kd [27]: Not Active
6 | Cn1c(CO[C@@H]2C=CO[C@H](CO)[C@@H]2O)nc2cc(C(=O)O)ccc21 | > 2 | inactive | > 2 | – | 0.95 | > 2 | Not Active | 1.4 | > 2 | > 2 | inactive | Not Active | –
7 | COC(=O)c1ccc2nc(CO[C@@H]3C=CO[C@H](CO)[C@@H]3O)n(C)c2c1 | – | – | > 2 | – | > 2 | > 2 | Not Active | > 2 | > 2 | > 2 | inactive | Not Active | Kd [26]: Not Active
8 | OC[C@H]1Oc2cc(Cc3ccc(F)cc3)cc3c2[C@@H](OC3)[C@H]1O | > 2 | – | > 2 | – | > 2 | > 2 | Not Active | > 2 | – | > 2 | – | Not Active | Kd ([23]; read-out: Kd): > 3 mM; Kd [22]: Not Active
9 | CO[C@@H]1O[C@H](CO)[C@H](O)[C@H](O)[C@H]1O | – | – | – | – | – | – | Not Active | – | – | – | – | – | –
10 | COC(=O)c1ccc2nc(CO[C@@H]3C=CO[C@H](CO)[C@@H]3O)[nH]c2c1 | > 2 | inactive | > 2 | – | > 2 | > 2 | Not Active | > 2 | > 2 | > 2 | inactive | Not Active | Activity [12]: inactive
11 | Cn1c(CO[C@@H]2[C@@H](O)[C@@H](Sc3ccc(Cl)c(Cl)c3)O[C@H](CO)[C@@H]2O)nc2ccc(C(=O)O)cc21 | – | – | – | – | – | – | – | – | – | – | – | – | Activity [15]: inactive; Activity [28]: 15%; Activity [16]: 55%; Activity [17]: Non-Toxic; Activity [18]: 65%; Activity [19]: inactive
12 | OC[C@H]1OC=C[C@@H](O)[C@H]1O | > 2 | – | > 2 | – | > 2 | 1.8 | Not Active | 1.2 | > 2 | > 2 | inactive | Not Active | –
